{"source": "ChEMBL document CHEMBL5331120", "about": "“Stapled β-Hairpin Antimicrobial Peptides with Improved Stability and Activity against Drug-Resistant Gram-Negative Bacteria” (J Med Chem, 2023)", "key": {"Staphylococcus aureus": {"tested_on": "Staphylococcus aureus", "test": "Antimicrobial activity against Staphylococcus aureus ATCC 29737 assessed as inhibition of bacterial growth incubated for 18 hrs by broth microdilution method", "type": "functional, organism-based", "summary_of_the_method": "(§1)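 Standard broth microdilution in MHB. Overnight culture (37 °C, 120 rpm) adjusted to OD600 0.07 and diluted 1000× to 3 × 10^5 CFU/mL. Peptides serially diluted in triplicate, 18 h at 37 °C with 120 rpm shaking. Growth read as OD600; MIC is the lowest concentration with no visible growth. Colistin served as control for Gram-negatives, vancomycin for S. aureus.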"}, "Pseudomonas aeruginosa": {"tested_on": "Pseudomonas aeruginosa", "test": "Antimicrobial activity against Pseudomonas aeruginosa ATCC 9027 assessed as inhibition of bacterial growth incubated for 18 hrs by broth microdilution method", "type": "functional", "summary_of_the_method": "as §1"}, "Escherichia coli [1]": {"tested_on": "Escherichia coli", "test": "Antimicrobial activity against Escherichia coli ATCC 25922 assessed as inhibition of bacterial growth incubated for 18 hrs by broth microdilution method", "type": "functional", "summary_of_the_method": "as §1"}, "Escherichia coli [2]": {"tested_on": "Escherichia coli", "test": "Antimicrobial activity against colistin resistant Escherichia coli clinical isolate R1 harboring mcr-1 gene assessed as inhibition of bacterial growth incubated for 18 hrs by broth microdilution method", "type": "functional, organism-based", "summary_of_the_method": "(§2)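 Overnight MHB culture (37 °C, 120 rpm) adjusted to OD600 0.07 (~10^8 CFU/mL), then diluted 1000× to 3 × 10^5 CFU/mL. Peptides serially diluted with the bacterial suspension in triplicate, shaken at 37 °C, 120 rpm for 18 h, then OD600 read. MIC is the lowest concentration with no visible growth. Colistin as positive control.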"}, "Escherichia coli [3]": {"tested_on": "Escherichia coli", "test": "Antimicrobial activity against colistin/carbapenem resistant Escherichia coli clinical isolate R2 harboring mcr-1 and NDM-1 gene assessed as inhibition of bacterial growth incubated for 18 hrs by broth microdilution method", "type": "functional, organism-based", "summary_of_the_method": "as §2"}, "Erythrocyte": {"tested_on": "Erythrocyte", "test": "Hemolytic activity in human RBC upto 128 uM incubated for 1 hr by absorbance based analysis", "type": "toxicity, cell-based", "summary_of_the_method": "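Washed human RBCs from healthy volunteers at 4% in PBS. Peptide at 4–128 μM, 37 °C for 1 h. Supernatant after 1000g, 10 min spin read at OD540. 1% Triton X-100 gave full lysis; % hemolysis derived and HC50 estimated.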"}, "Escherichia coli [4]": {"tested_on": "Escherichia coli", "test": "Antimicrobial activity against Escherichia coli ATCC 25922 assessed as inhibition of bacterial growth compound pretreated for 1 hr with trypsin and measured after 18 hrs by broth microdilution method", "type": "functional, organism-based", "summary_of_the_method": "(§3)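 Peptide incubated with trypsin at a 1:2000 trypsin/peptide molar ratio (e.g., 1 mM peptide with 0.5 μM trypsin), 37 °C, 1 h. Reaction stopped at 80 °C for 10 min, then serially diluted against E. coli in MHB broth microdilution. Inoculum 3 × 10^5 CFU/mL, 37 °C, 120 rpm, 18 h, read by OD600, triplicates. Fold change in MIC taken versus untreated control.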"}, "Trypsin": {"target": "Trypsin (Homo sapiens, UniProt P07477+P07478+P35030)", "test": "Stability of compound assessed as trypsin (unknown origin) mediated compound degradation by measuring parent compound remaining measured after 1.5 hrs by RP-HPLC analysis", "type": "ADME, protein assay", "conditions": "trypsin, read-out: Stability", "summary_of_the_method": "(§4)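 Peptide with trypsin at a 1:2000 trypsin/peptide molar ratio, 37 °C, sampled at 15, 30, 60 and 90 min. Reaction stopped with an equal volume of 50% acetonitrile/1% TFA. Analysed on C18 RP-HPLC with UV at 220 nm; intact peptide given as % of AUC.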"}, "Escherichia coli [5]": {"tested_on": "Escherichia coli", "test": "Antimicrobial activity against Escherichia coli ATCC 25922 assessed as inhibition of bacterial growth incubated for 18 hrs in presence of 10% fetal bovine serum by broth microdilution method", "type": "functional, organism-based", "summary_of_the_method": "(§5)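 E. coli broth microdilution in MHB containing 10% fetal bovine serum. Inoculum 3 × 10^5 CFU/mL, diluted from an OD600 0.07 suspension. Incubated 18 h at 37 °C with 120 rpm shaking, OD600 read, triplicates. Fold change in MIC calculated against control MIC.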"}, "Cell membrane [6]": {"tested_on": "Cell membrane", "test": "Induction of outer membrane permeabilization in Escherichia coli ATCC 25922 assessed as NPN uptake at 1 times MIC incubated for 1 hr by fluorescence based microplate reader analysis relative to control", "summary_of_the_method": "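Exponential-phase cells washed twice in PBS pH 7, resuspended to OD600 0.4; equal volume 40 μM NPN added, then equal volume peptide (4, 8, 16 μM). Incubated 1 h at 37 °C with shaking. Fluorescence ex 355/em 405 nm; % uptake relative to no-compound (F0) and colistin 100 μM control (Fmax). Three repeats.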"}, "Cell membrane [7]": {"tested_on": "Cell membrane", "test": "Induction of inner membrane permeabilization in Escherichia coli ATCC 25922 assessed as SYTOX green uptake at 1 times MIC incubated for 1 hr by fluorescence based microplate reader analysis relative to control", "summary_of_the_method": "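Exponential-phase cells washed twice in PBS pH 7, resuspended to OD600 0.4; equal volume SYTOX green (4 μM) added, 5 min. Peptide added (4, 8, 16 μM), 1 h at 37 °C with shaking. Fluorescence ex 488/em 523 nm; % uptake computed from untreated (F0) and positive-control peptide BTT1 (Fmax) signals. Three repeats.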"}, "Escherichia coli [8]": {"tested_on": "Escherichia coli", "test": "Induction of membrane morphological changes in Escherichia coli ATCC 25922 at 16 uM measured after 1 hr by TEM analysis", "type": "functional, organism-based"}, "Escherichia coli [9]": {"tested_on": "Escherichia coli", "test": "Induction of membrane morphological changes in Escherichia coli ATCC 25922 at 16 uM measured after 3 to 6 hrs by TEM analysis", "type": "functional, organism-based", "conditions": "time 3-6 hrs"}, "Escherichia coli [10]": {"tested_on": "Escherichia coli", "test": "Bactericidal activity against Escherichia coli ATCC 25922 assessed as cell killing at 1 times MIC measured after 6 hrs relative to control", "type": "functional", "summary_of_the_method": "(§6)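 Time-kill against E. coli ATCC 25922 at 1× and 2× MIC, counted as CFU/mL over time. Limit of detection 50 CFU/mL; experiments repeated two times.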"}, "Escherichia coli [11]": {"tested_on": "Escherichia coli", "test": "Bactericidal activity against Escherichia coli ATCC 25922 assessed as cell killing at 2 times MIC measured after 3 hrs relative to control", "type": "functional", "summary_of_the_method": "as §6"}, "Escherichia coli [12]": {"tested_on": "Escherichia coli", "test": "Antimicrobial activity against colistin resistant Escherichia coli clinical isolate R1 harboring mcr-1 gene assessed as fold increase in MIC incubated for 18 hrs by broth microdilution method relative to control", "type": "functional"}, "Escherichia coli [13]": {"tested_on": "Escherichia coli", "test": "Antimicrobial activity against colistin/carbapenem resistant Escherichia coli clinical isolate R2 harboring mcr-1 and NDM-1 gene assessed as fold increase in MIC incubated for 18 hrs by broth microdilution method relative to control", "type": "functional"}, "Escherichia coli [14]": {"tested_on": "Escherichia coli", "test": "Antimicrobial activity against colistin/carbapenem resistant Escherichia coli clinical isolate R3 harboring NDM-7 and OXA-181 gene assessed as fold increase in MIC incubated for 18 hrs by broth microdilution method relative to control", "type": "functional"}, "Escherichia coli [15]": {"tested_on": "Escherichia coli", "test": "Antimicrobial activity against Escherichia coli ATCC 25922 assessed as fold increase in MIC compound pretreated for 1 hr with trypsin and measured after 18 hrs by broth microdilution method relative to control", "type": "functional", "conditions": "trypsin pretreatment 1 hr; MIC measured after 18 hrs", "summary_of_the_method": "as §3"}, "[16]": {"test": "Stability of compound assessed as trypsin (unknown origin) mediated compound degradation by measuring parent compound remaining measured after 1 hr by RP-HPLC analysis", "type": "ADME, protein assay", "conditions": "human, read-out: Stability", "summary_of_the_method": "as §4"}, "Escherichia coli [17]": {"tested_on": "Escherichia coli", "test": "Antimicrobial activity against Escherichia coli ATCC 25922 assessed as fold increase in MIC incubated for 18 hrs in presence of 10% fetal bovine serum by broth microdilution method relative to control", "type": "functional", "summary_of_the_method": "as §5"}, "Escherichia coli [18]": {"tested_on": "Escherichia coli", "test": "Antimicrobial activity against Escherichia coli ATCC 25922 assessed as fold increase in MIC incubated for 18 hrs in presence of NaCl by broth microdilution method relative to control", "type": "functional", "summary_of_the_method": "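MHB broth microdilution against E. coli with 150 mM NaCl added to the medium. Inoculum 3 × 10^5 CFU/mL, 37 °C, 120 rpm, 18 h, OD600 read, triplicates. MIC fold change taken relative to control.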"}}, "note": "Calls of active or inactive are those of the source. The rule behind the calls is not given here.", "data": [{"compound": "CC(C)C[C@@H]1NC(=O)[C@H](CCCCN)NC(=O)CNC(=O)C2CCCN2C(=O)[C@H](CCCCN)NC(=O)[C@H](CC(C)C)NC(=O)[C@H](CCCCN)NC(=O)[C@H](CC(C)C)NC(=O)[C@H](CCCCN)NC(=O)[C@@H](N)CC/C=C/CC[C@@H](C(=O)O)NC(=O)[C@H](CCCCN)NC(=O)[C@H](CC(C)C)NC(=O)[C@H](CCCCN)NC1=O", "note": "(single isomer, unassigned)", "values": [{"measurement": "Activity", "setting": "Staphylococcus aureus", "value": "inactive"}, {"measurement": "MIC", "setting": "Pseudomonas aeruginosa", "value": 8, "unit": "µM"}, {"measurement": "MIC", "setting": "Escherichia coli [1]", "value": 8, "unit": "µM"}, {"measurement": "Activity", "setting": "Escherichia coli [2]", "value": "Active"}, {"measurement": "Activity", "setting": "Escherichia coli [3]", "value": "Active"}, {"measurement": "Activity", "setting": "Erythrocyte", "value": "Non-Toxic"}, {"measurement": "Activity", "setting": "Escherichia coli [4]", "value": "Active"}, {"measurement": "remaining at 1.5 h", "setting": "Trypsin", "value": "> 40", "unit": "%"}, {"measurement": "Activity", "setting": "Escherichia coli [5]", "value": "Active"}, {"measurement": "Activity", "setting": "Cell membrane [6]", "value": 70, "unit": "%"}, {"measurement": "Activity", "setting": "Cell membrane [7]", "value": 80, "unit": "%"}, {"measurement": "Activity", "setting": "Escherichia coli [8]", "value": "inactive"}, {"measurement": "Activity", "setting": "Escherichia coli [9]", "value": "Active"}, {"measurement": "Activity", "setting": "Escherichia coli [10]", "value": 100, "unit": "%"}, {"measurement": "Activity", "setting": "Escherichia coli [11]", "value": 100, "unit": "%"}]}, {"compound": "H-LKLKLKPGKLKLKL-OH", "values": [{"measurement": "Activity", "setting": "Staphylococcus aureus", "value": "inactive"}, {"measurement": "fold change (FC)", "setting": "Escherichia coli [12]", "value": ">=8"}, {"measurement": "fold change (FC)", "setting": "Escherichia coli [13]", "value": ">=8"}, {"measurement": "fold change (FC)", "setting": "Escherichia coli [14]", "value": ">=8"}, {"measurement": "fold change (FC)", "setting": "Escherichia coli [15]", "value": 8}, {"measurement": "remaining at 1 h", "setting": "[16]", "value": "< 10", "unit": "%"}, {"measurement": "fold change (FC)", "setting": "Escherichia coli [17]", "value": 8}, {"measurement": "fold change (FC)", "setting": "Escherichia coli [18]", "value": 32}, {"measurement": "Activity", "setting": "Cell membrane [6]", "value": 40, "unit": "%"}, {"measurement": "Activity", "setting": "Cell membrane [7]", "value": 80, "unit": "%"}]}]}
